Reference: ChEMBL document CHEMBL1154153, “Design, synthesis and antimycobacterial activity of some novel imidazo[1,2-c]pyrimidines” (2009)
In brackets after ≈: the same amount, converted by molar mass.

Tests used:
Type in all cases: functional
[1] = test system: Mycobacterium tuberculosis; test: Antimycobacterial activity against Mycobacterium tuberculosis H37Rv after 14 days by serial dilution technique; details: 336 h
Outline: (§1)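 H37Rv kept on L–J medium at 37 °C. Inoculum made by homogenizing growth with glass beads in Tween-albumin Middlebrook 7H9, letting large particles settle, and adjusting the supernatant to 3 ×10⁸ CFU by McFarland standard, with CFU/mL checked by plating. 0.1 mL went onto L–J slants with Gruft supplement holding serially diluted compound. Incubated 37 °C, read at 14, 21, 30 days. MIC was the lowest concentration with clear tubes; triplicate.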

[2] = test system: Mycobacterium tuberculosis; test: Antimycobacterial activity against Mycobacterium tuberculosis H37Rv after 21 days by serial dilution technique; details: 504 h; outline: as §1
[3] = test system: Mycobacterium tuberculosis; test: Antimycobacterial activity against Mycobacterium tuberculosis H37Rv after 30 days by serial dilution technique; outline: as §1

Row | SMILES | MIC [1] [µg/mL] | MIC [2] [µg/mL] | MIC [3] [µg/mL]
1 | CCOC(=O)C1=C(Nc2ccccc2Cl)N=C(c2ccccc2)N2CCN=C12 | > 200 | > 200 | > 200
2 | CCOC(=O)C1=C(Nc2ccc(OC)cc2)N=C(c2ccccc2)N2CCN=C12 | 5 (≈ 12.8 µM) | 5 (≈ 12.8 µM) | 50 (≈ 128 µM)
3 | CCOC(=O)C1=C(Nc2ccccc2)N=C(c2ccccc2)N2CCN=C12 | 50 (≈ 139 µM) | 50 (≈ 139 µM) | 100 (≈ 277 µM)
4 | CCOC(=O)C1=C(Nc2cccc(C(F)(F)F)c2)N=CN2CCN=C12 | 100 (≈ 284 µM) | 100 (≈ 284 µM) | > 200
5 | CCOC(=O)C1=C(Nc2ccc(Cl)cc2)N=CN2CCN=C12 | 5 (≈ 15.7 µM) | 5 (≈ 15.7 µM) | 20 (≈ 62.7 µM)
6 | CCOC(=O)C1=C(NCc2ccccc2)N=CN2CCN=C12 | 20 (≈ 67 µM) | 20 (≈ 67 µM) | 100 (≈ 335 µM)
7 | CCOC(=O)C1=C(Nc2ccccc2C)N=CN2CCN=C12 | > 200 | > 200 | > 200
8 | CCOC(=O)C1=C(Nc2ccccc2F)N=C(c2ccccc2)N2CCN=C12 | > 200 | > 200 | > 200
9 | CCOC(=O)C1=C(Nc2ccc(Cl)cc2)N=C(c2ccccc2)N2CCN=C12 | 20 (≈ 50.7 µM) | 20 (≈ 50.7 µM) | 50 (≈ 127 µM)
10 | CCOC(=O)C1=C(Nc2ccccc2F)N=CN2CCN=C12 | 5 (≈ 16.5 µM) | 5 (≈ 16.5 µM) | 50 (≈ 165 µM)
11 | CCOC(=O)C1=C(Nc2ccc(C)cc2)N=CN2CCN=C12 | 5 (≈ 16.8 µM) | 5 (≈ 16.8 µM) | 50 (≈ 168 µM)
12 | CCOC(=O)C1=C(Nc2ccc(Br)cc2)N=C(c2ccccc2)N2CCN=C12 | 100 (≈ 228 µM) | 100 (≈ 228 µM) | > 200
13 | CCOC(=O)C1=C(NC)N=C(c2ccccc2)N2CCN=C12 | > 200 | > 200 | > 200
14 | CCOC(=O)C1=C(Nc2ccccc2C)N=C(c2ccccc2)N2CCN=C12 | 100 (≈ 267 µM) | 100 (≈ 267 µM) | > 200
15 | CCOC(=O)C1=C(Nc2ccc(C)cc2)N=C(c2ccccc2)N2CCN=C12 | 100 (≈ 267 µM) | 100 (≈ 267 µM) | > 200
16 | CCOC(=O)C1=C(NC)N=CN2CCN=C12 | > 200 | > 200 | > 200

Row | SMILES | MIC [1] [µg/mL] | MIC [2] [µg/mL] | MIC [3] [µg/mL]
17 | CCOC(=O)C1=C(Nc2ccccc2)N=CN2CCN=C12 | 20 (≈ 70.3 µM) | 20 (≈ 70.3 µM) | 50 (≈ 176 µM)
18 | CCOC(=O)C1=C(Nc2cccc(Cl)c2)N=C(c2ccccc2)N2CCN=C12 | > 200 | > 200 | > 200
19 | CCOC(=O)C1=C(Nc2ccc(F)cc2)N=CN2CCN=C12 | 5 (≈ 16.5 µM) | 5 (≈ 16.5 µM) | 20 (≈ 66.2 µM)
20 | CCOC(=O)C1=C(NCc2ccccc2)N=C(c2ccccc2)N2CCN=C12 | > 200 | > 200 | > 200
21 | CCNC1=C(C(=O)OCC)C2=NCCN2C=N1 | > 200 | > 200 | > 200
22 | CCOC(=O)C1=C(Nc2ccc(F)cc2)N=C(c2ccccc2)N2CCN=C12 | 5 (≈ 13.2 µM) | 5 (≈ 13.2 µM) | 20 (≈ 52.9 µM)
23 | CCOC(=O)C1=C(Nc2ccccc2OC)N=C(c2ccccc2)N2CCN=C12 | > 200 | > 200 | > 200
24 | CCOC(=O)C1=C(Nc2ccc(OC)cc2)N=CN2CCN=C12 | 2 (≈ 6.36 µM) | 2 (≈ 6.36 µM) | 20 (≈ 63.6 µM)
25 | CCOC(=O)C1=C(Nc2cccc(C)c2)N=CN2CCN=C12 | > 200 | > 200 | > 200
26 | CCOC(=O)C1=C(Nc2cccc(Cl)c2)N=CN2CCN=C12 | > 200 | > 200 | > 200
27 | CCOC(=O)C1=C(Nc2ccc(Br)cc2)N=CN2CCN=C12 | 50 (≈ 138 µM) | 50 (≈ 138 µM) | 100 (≈ 275 µM)
28 | CCOC(=O)C1=C(Nc2ccccc2OC)N=CN2CCN=C12 | > 200 | > 200 | > 200
29 | CCNC1=C(C(=O)OCC)C2=NCCN2C(c2ccccc2)=N1 | > 200 | > 200 | > 200
30 | CCOC(=O)C1=C(Nc2ccccc2Cl)N=CN2CCN=C12 | > 200 | > 200 | > 200
31 | NCC[C@H](O)C(=O)N[C@@H]1C[C@H](N)[C@@H](O[C@H]2O[C@H](CN)[C@@H](O)[C@H](O)[C@H]2O)[C@H](O)[C@H]1O[C@H]1O[C@H](CO)[C@@H](O)[C@H](N)[C@H]1O [AMIKACIN] | 2 (≈ 3.42 µM) | 2 (≈ 3.42 µM) | 2 (≈ 3.42 µM)
32 | CO[C@H]1/C=C/O[C@@]2(C)Oc3c(C)c(O)c4c(c3C2=O)C2=NC3(CCN(CC(C)C)CC3)NC2=C(NC(=O)/C(C)=C\C=C\[C@H](C)[C@H](O)[C@@H](C)[C@@H](O)[C@@H](C)[C@H](OC(C)=O)[C@@H]1C)C4=O [RIFABUTIN] | 0.05 (≈ 0.059 µM) | 0.05 (≈ 0.059 µM) | 0.05 (≈ 0.059 µM)
